Source: PubChem (The Scripps Research Institute Molecular Screening Center)
PREPL inhibitor: inhibits the human prolyl oligopeptidase-like enzyme; Q4J6C6; recombinant PREPL, fluorescence polarization activity-based probe; inhibition, % at 5.96 µM; actives 0.68% (n = 320,000); AID 2751; in the data active = inhibition above about 43%
LYPLA2 inh: blocks human lysophospholipase 2, a PME1 counter-screen | actives 0.38% (n = 320,000) | inhibition, % at 5.9 µM | recombinant LYPLA2, FP-Rh probe fluorescence polarization | O95372;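 active = inhibition above the screen-wide mean plus 3 SD, limit set per campaign, cut at about 26% in these data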
Target sequence (O95372 whole entry, looked up): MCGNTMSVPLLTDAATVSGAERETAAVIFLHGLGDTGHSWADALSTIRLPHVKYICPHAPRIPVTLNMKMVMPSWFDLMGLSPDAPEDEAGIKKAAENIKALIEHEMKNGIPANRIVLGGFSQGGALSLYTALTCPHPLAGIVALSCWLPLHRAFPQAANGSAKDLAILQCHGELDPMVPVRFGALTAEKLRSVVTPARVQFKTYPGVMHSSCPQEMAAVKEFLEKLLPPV
procasp3 activ: activators of human procaspase-3 | recombinant procaspase-3 D3A, Ac-DEVD-pNA absorbance 405 nm | activation, % at 8.5 µM | actives 0.11% (n = 330,000) | AID 463141;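 active = activation above the mean of all tested compounds plus 3 SD, cut at about 21% in these data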
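Test system: Procaspase-3 D3A mutant, all three cleavage aspartates alanine | Dosing: Single dose, 8.5 µM nominal compound, 0.8% DMSO | Schedule: 1 h preincubation, 2 h reaction | Technique: 405 nm absorbance of p-nitroaniline, reads at 0 and 120 min | Repeats: One well per compound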
LYPLA1 counter: blocks human lysophospholipase 1, a PME1 counter-screen; inhibition, % at 5.9 µM; O75608; actives 0.16% (n = 320,000); recombinant LYPLA1, FP-Rh probe fluorescence polarization; AID 2174;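 active = inhibition above the mean of all tested compounds plus 3 SD, set per campaign, cut at about 14% in these data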;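 also: inhibitors block serine hydrolase probe labeling of LYPLA1 so polarization falls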
proCasp7 act: activates human procaspase-7, counter-screen for procaspase-3 activators. actives 0.093% (n = 330,000). recombinant procaspase-7, Ac-DEVD-pNA absorbance 405 nm; D23A/D198A/D206A triple mutant, cannot self-cleave; scale: DMSO 0, 5 µM enzyme 100. P55210. activation, % at 8.5 µM;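 active = percent activation above the screen-wide mean plus 3 SD, cut at about 25% in these data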
Target sequence (P55210 whole entry D23A/D198A/D206A): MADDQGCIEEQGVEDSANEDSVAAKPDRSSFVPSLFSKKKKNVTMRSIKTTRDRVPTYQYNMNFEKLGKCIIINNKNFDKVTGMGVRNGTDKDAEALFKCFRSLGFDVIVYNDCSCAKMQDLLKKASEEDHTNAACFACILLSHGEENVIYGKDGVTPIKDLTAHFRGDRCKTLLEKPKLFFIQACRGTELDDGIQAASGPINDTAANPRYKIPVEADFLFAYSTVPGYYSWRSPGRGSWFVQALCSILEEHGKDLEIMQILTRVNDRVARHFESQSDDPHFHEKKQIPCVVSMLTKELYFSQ
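Test system: Procaspase-7 triple mutant (PC-7 D3A). Also added: Ac-DEVD-pNA substrate, 400 µM as added. Schedule: 1 h enzyme–compound preincubation and 2 h substrate reaction, both 25 °C. Signal: p-Nitroaniline absorbance at 405 nm, read at 0 and 120 min. Control set: low DMSO alone, high DMSO plus 5 µM PC-7.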
LYPLA2 conf: counter-screen for PME1 inhibitors: confirmation of human LYPLA2 inhibitors; actives 72% (n = 1,100); shares compounds with LYPLA2 inh; AID 2232; inhibition, % at 5.9 µM; recombinant LYPLA2, FP-Rh probe fluorescence polarization;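 active = mean inhibition across replicates above the hit cutoff set in the primary screen, cut at about 26% in these data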;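 also: blocked labeling of the enzyme by serine hydrolase FP-Rh probe lowers polarization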
LYPLA2 gel ABPP: blocks human acyl-protein thioesterase 2 in gel ABPP | shares compounds with LYPLA2 inh | rhLYPLA2 in mouse brain proteome, gel ABPP FP-Rh | inhibition, % at 20 µM | actives 30% (n = 150) | AID 652029;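 active = inhibition of LYPLA2 enzyme probe labeling above about 50%, limit read from the data; inactive = inhibition below that limit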;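 also: loss of FP-Rh probe labeling of the LYPLA2 gel band measured as band density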
Large screens that a line does not name were inactive (follow-up assays come after a bar, where shown). A selection: hits, their analogues and other compounds. The true share with any hit is near 1.1%.

O=Cc1ccc(OCCOc2ccc([N+](=O)[O-])cc2)cc1	LYPLA2 inh 37 | LYPLA2 conf inactive
Cc1ccc(C(=O)C[n+]2cc(-c3ccc(C)cc3)n3c2CCCCC3)cc1	none
C/C(CCC(C)C)=N\NC(=S)Nc1cc(S(=O)(=O)N2CCOCC2)ccc1N1CCOCC1	LYPLA2 inh 28 | LYPLA2 conf 62
COc1cc(N=C2C(=O)N3c4c(cccc42)C(C)=CC3(C)C)cc(OC)c1	none
O=C1C2CCCN2C(=O)N1CCCCN1CCN(c2cccc(Cl)c2)CC1 (stereo not drawn)	LYPLA2 inh 39 | LYPLA2 conf 36
COc1cccc(S(=O)(=O)NCc2ccc(C(=O)N3CCN(Cc4ccccc4)CC3)cc2)c1	LYPLA2 inh 43 | LYPLA2 conf 49
O=[N+]([O-])c1ccc(Oc2cccc(C(F)(F)F)c2)nc1	LYPLA2 inh 41 | LYPLA2 conf 75 | LYPLA2 gel ABPP inactive
CC(=O)c1ccc(N2CCN(C(=O)c3noc4c3CSc3ccccc3-4)CC2)cc1	LYPLA2 inh 44 | LYPLA2 conf inactive
Cc1[nH][nH]c(=O)c1N=Nc1ccc(S(N)(=O)=O)cc1	none
O=[N+]([O-])c1ccc(Oc2cccc3cccnc23)c(Cl)c1	LYPLA2 inh 28 | LYPLA2 conf inactive
Cc1cc(O)cc(=O)n1CCc1ccccc1	none
Cc1ncc([N+](=O)[O-])n1CC(=O)Nc1ccc(Cl)cc1	LYPLA2 inh 47 | LYPLA2 conf 51 | LYPLA2 gel ABPP inactive
CCCOc1ccc(C(=O)N/N=C/c2c[nH]c3ccc(Br)cc23)cc1	none
Cc1ccc(S(=O)(=O)NCc2ccc(C(=O)N3CCN(Cc4ccccc4)CC3)cc2)cc1	none
CC1CCC(NC(=O)CN(C)S(=O)(=O)c2ccc3c(c2)CCC(=O)N3)CC1 (stereo not drawn)	none
O=C(c1cc(-c2ccc3c(c2)OCO3)on1)N1CCN(c2ccccc2)CC1	LYPLA2 inh 28 | LYPLA2 conf inactive
CN=C1SC(CC(=O)Nc2ccc(F)cc2F)C(=O)N1/N=C(\C)c1cccc(OCC(=O)O)c1 (stereo not drawn)	LYPLA2 inh 26 | LYPLA2 conf inactive
Cn1c(=O)cc(OCC(=O)N2CCN(c3cccc(C(F)(F)F)c3)CC2)c2ccccc21	LYPLA2 inh 33 | LYPLA2 conf 62 | LYPLA2 gel ABPP inactive
O=C(Cn1cnc2ccccc2c1=O)c1ccc(OC(F)F)cc1	LYPLA2 inh 52 | LYPLA2 conf 67 | LYPLA2 gel ABPP 70
O=C(COC(=O)c1cc(S(=O)(=O)N2CCCCC2)ccc1Cl)NC1CCS(=O)(=O)C1 (stereo not drawn)	none (no result: LYPLA2 inh, LYPLA1 counter)
CCCCCN1CC(=O)N2Cc3[nH]c4ccccc4c3C[C@H]2C1=O	LYPLA2 inh 56 | LYPLA2 conf 56 | LYPLA2 gel ABPP inactive
COc1ccc(/C=N/N2CCN(Cc3ccc(C)cc3)CC2)cc1Br	LYPLA2 inh 26 | LYPLA2 conf inactive
CCOc1nc(NCCN2CCOCC2)nc(Nc2ccc([N+](=O)[O-])cc2)n1	none
Cc1nc([N+](=O)[O-])cn1CC(=O)Nc1ccc(F)c(Cl)c1	LYPLA2 inh 45 | LYPLA2 conf 59 | LYPLA2 gel ABPP 70
C=CCOc1ccc(Br)cc1CNC(C)(C)CO	none
CCCc1cc(=O)[nH]c(SCC(=O)NC2(C#N)CCCCC2)n1	none
CCc1ccc(C(=O)Cn2cnc3cc([N+](=O)[O-])ccc3c2=O)cc1	LYPLA2 inh 46 | LYPLA2 conf 37
COc1ccc(C(=O)NCCc2nnc3ccc(SCC(=O)Nc4ccccc4F)nn23)cc1	none
COc1ccc(S(=O)(=O)N2CCN(C(=O)CSC(=S)N3CCCC3)CC2)cc1	none
COc1ccc(CCNC(=O)COc2ccc(-c3ccccc3)cc2)cc1OC	LYPLA2 inh 30 | LYPLA2 conf 31
COc1ccccc1NC(=O)CCn1c(=S)oc2ccccc21	none
Cc1c(Br)c([N+](=O)[O-])nn1CC(=O)N1CCN(C23CC4CC(CC(C4)C2)C3)CC1	LYPLA2 inh 27 | LYPLA2 conf inactive
O=C(c1ccncc1)c1ccc(N2CCN(C3CC(=O)N(Cc4ccccc4)C3=O)CC2)cc1 (stereo not drawn)	LYPLA2 inh 28 | LYPLA2 conf inactive
C=CCN1CC(=O)N2Cc3[nH]c4ccccc4c3C[C@H]2C1=O	none
CC(=C/c1ccc(C(C)C)cc1)/C=N/NC(=O)Cn1nnnc1N	LYPLA2 inh 40 | LYPLA2 conf 40
CCOC(=O)c1c(C)[nH]c(C)c1C(=O)COC(=O)c1cccnc1Cl	none (no result: LYPLA2 inh, LYPLA1 counter)
CN(C)C=NC(=O)c1cn(-c2ccc(F)cc2)c(=O)c2ccccc12	none
CCOc1ccc(-n2c(SCc3ccc(C#N)cc3)nnc2-c2cccnc2)cc1	none
Cc1cc(N2CCOCC2)nc2ccc(NC(=O)CCC(=O)N3CCN(c4cccc(C(F)(F)F)c4)CC3)cc12	LYPLA2 inh 41 | LYPLA2 conf 51 | LYPLA2 gel ABPP inactive
COC(=O)CSc1nccc(C)n1	LYPLA2 inh 44 | LYPLA2 conf inactive
CCOc1ccccc1NC(=O)C(=O)CC(=O)c1ccc(OC)cc1	none
O=[N+]([O-])c1ccc(CN2CCOCCOCCN(Cc3ccc([N+](=O)[O-])cc3)CCOCC2)cc1	LYPLA2 inh 37 | LYPLA2 conf inactive
CC1CN(C(=O)CCC(=O)N2CCN(c3cccc(C(F)(F)F)c3)CC2)c2ccccc2O1 (stereo not drawn)	LYPLA2 inh 59 | LYPLA2 conf 59 | LYPLA2 gel ABPP inactive
COc1ccc(-c2nc(CS(=O)(=O)CC(=O)NCc3ccccc3OC)c(C)o2)cc1	none
CC(C)(C)C(=O)Nc1ccc(C(=O)Nc2cccc(Oc3ccc(C(=O)O)c(C(=O)O)c3)c2)cc1	LYPLA2 inh 31 | LYPLA2 conf inactive
N#CC1=C(N)C(C#N)(C#N)C(c2cccnc2)C2CCCC=C12 (stereo not drawn)	none
COc1cc(/C=C(/C#N)C(=O)Nc2ccccc2)ccc1OCc1ccc(C(=O)O)cc1	none
c1ccc2c(c1)CCc1ccccc1C2=C1CCNCC1	none
COc1ccc(N2CCN(CCCNC(=O)c3cc4sccc4n3C)CC2)cc1	LYPLA2 inh 33 | LYPLA2 conf 32
COc1cc(/C=C(\C#N)C(=O)NCc2ccccc2)ccc1OCc1ccc(C(=O)O)cc1	LYPLA2 inh 41 | LYPLA2 conf 29
O=C1Nc2ccc([N+](=O)[O-])cc2OC1CCN1CCN(Cc2ccc3c(c2)OCO3)CC1 (stereo not drawn)	LYPLA2 inh 72 | LYPLA2 conf 79 | LYPLA2 gel ABPP 61
